KCNK3 block: human KCNK3 channel inhibitors, primary screen, CHO cells, FluxOR thallium flux, B-score | FluxOR fluorescence; stronger effect = lower value | actives 0.84% (n = 340,000) | Potassium channel subfamily K member 3 (Homo sapiens), O14649 | B-score at 10 µM;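 active = B-score under library mean minus 4 SD, starting fluorescence ratio at most library mean plus 5 SD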;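 also: more negative B-score means stronger inhibition of thallium flux through KCNK3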
KCNQ1 block: inhibitors of human KCNQ1 channel, primary screen, cell-based, thallium flux, high-throughput; Potassium voltage-gated channel subfamily KQT member 1 (Homo sapiens), P51787; CHO-K1 KCNQ1, FluxOR thallium flux fluorescence; stronger effect = higher value; B-score at 10 µM; actives 1.3% (n = 310,000); AID 2642, 2010;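 active = compounds whose thallium flux B-score, printed positive for inhibition, exceeds three library SD while starting fluorescence stays within three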;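 also: channel opened by potassium depolarization with thallium stimulus after 20 min compound exposure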
hERG protect: hERG rescue from dofetilide block, primary screen, cell-based, CHO-hERG, FluxOR thallium flux, dofetilide IC70; dofetilide IC70 present; Voltage-gated inwardly rectifying potassium channel KCNH2 (Homo sapiens), Q12809; actives 0.51% (n = 310,000); activation (rescue from dofetilide block), less the hit threshold, % at 10 µM; AID 1511, 2009;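 active = activation above the mean of controls blocked by dofetilide plus 5 SD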;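 also: thallium influx through hERG after potassium depolarization seen as dye fluorescence rise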
KCNQ1 act: potentiators or activators of KCNQ1 channel, primary screen, cell-based, thallium flux, high-throughput | CHO-K1 KCNQ1, thallium flux FluxOR fluorescence; stronger effect = higher value | B-score at 10 µM | AID 2648, 2010 | actives 0.35% (n = 310,000) | Potassium voltage-gated channel subfamily KQT member 1 (Homo sapiens), P51787;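 active = fluorescence ratio B-score, a plate-corrected score, at least three library SD, with initial intensity B-score within 5 SD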
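Schedule – 37 °C overnight plating, 90-min dark dye load, 20-min compound pretreatment · System – stable KCNQ1 CHO-K1 line · Probe or stimulus – thallium- and potassium-containing depolarizing buffer · Measured by – kinetic FluxOR fluorescence, 10 s baseline plus 110 s post-stimulus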
KCNK9 block: KCNK9 potassium channel inhibitors, primary screen, HEK293 cells, thallium flux; FluxOR thallium flux fluorescence; stronger effect = lower value; B-score at 10 µM; actives 1.2% (n = 310,000); AID 488922, 2010;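 active = ratio B-score over 3 SD below the library mean, with starting fluorescence within 5 SD of its mean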;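 also: negative B-score means less thallium flux so channel inhibition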
Cl transport mod: KCC2 cotransporter modulators, thallium flux, primary screen, cell-based, HEK293 KCC2, FluoZin-2 fluorescence, MLSMR; KCC2 cells, thallium flux FluoZin-2 fluorescence; B-score of Tl+ flux slope (higher = more flux/activation; lower = inhibition) at 10 µM; actives 2.2% (n = 190,000);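 active = thallium flux slope and its plate-corrected score both differing from the plate sample mean at a set confidence after two filtering rounds, in either direction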;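 also: slope of fluorescence scaled to starting intensity during 10 to 20 s after thallium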
KCNK9 block conf: KCNK9 potassium channel inhibitors, confirmation, HEK293 cells, thallium flux, duplicate; FluxOR thallium flux fluorescence; shares compounds with KCNK9 block; actives 43% (n = 4,900); AID 492992, 2010; inhibition, % at 10 µM;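 active = thallium signal inhibited by more than 5 SD of the compound-free buffer control wells, on both duplicate plates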;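 also: 0% = assay buffer control wells without compound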
Kir21 sel: mouse Kir2.1 channel inhibition, confirmation, selectivity assay for KCNK9 modulator project, cell-based, HEK293, thallium flux. shares compounds with KCNK9 block. Kir2.1 cells, FluxOR thallium flux fluorescence. inhibition, % at 10 µM. actives 4% (n = 4,900). AID 492993, 2010;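 active = thallium signal drop more than 5 SD beyond the mean of the no-compound control wells, seen in both duplicate plates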;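 also: signal is fluorescence rise after thallium addition divided by baseline fluorescence; plate controls were assay buffer only for no effect and full block by chlorpromazine control for full effect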
KCNK9 uninduced: thallium flux in non-induced HEK293 cells, confirmation, counter-screen for KCNK9 inhibitor project, cell-based, second counter screen, non-induced KCNK9-HEK293. inhibition, % at 10 µM. actives 40% (n = 4,900). FluxOR thallium flux. shares compounds with KCNK9 block;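 active = thallium signal drop beyond 5 SD of the untreated control mean, on both duplicate plates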;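 also: plate controls were buffer only IC0 wells for no effect and SID17386958 at its maximal inhibitory level for full effect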
* hit, by the source's call. Most compounds without a hit are left out; they make up all but 4.1% or so of the library.

What do the screens show for `CCOc1ccccc1NC(=O)c1cccc(NC(=O)c2ccco2)c1`?
KCNK3 block: -9.89*; KCNQ1 block: inactive; hERG protect: -3.1; KCNQ1 act: inactive; KCNK9 block: -9.38*; Cl transport mod: -1.13; KCNK9 block conf: 45.0%*; Kir21 sel: inactive; KCNK9 uninduced: inactive

Results for COc1cc(-c2nc3c4ccccc4nc(=S)n3[nH]2)cc(OC)c1OC ?
KCNK3 block: inactive; KCNQ1 block: inactive; hERG protect: -8.3; KCNQ1 act: inactive; KCNK9 block: inactive

How did CN(c1ccc(OCC(=O)OCC(=O)Nc2ccc(F)cc2)cc1)S(=O)(=O)c1ccc(Cl)cc1 do in these assays?
KCNK3 block: inactive; KCNQ1 block: inactive; hERG protect: -3.0; KCNQ1 act: inactive; KCNK9 block: inactive; Cl transport mod: 0.0318

How did O=C(NCc1ccccc1)c1nc[nH]c1C(=O)N1CCc2ccccc2C1 do in these assays?
KCNK3 block: inactive

Results for CC(C)Oc1cccc(C(=O)C2CCCN(C(=O)c3ccc4c(c3)OCO4)C2)c1 (stereo not drawn) ?
KCNK3 block: inactive; KCNQ1 block: inactive; hERG protect: -7.5; KCNQ1 act: inactive; KCNK9 block: inactive; KCNK9 block conf: inactive; Kir21 sel: inactive; KCNK9 uninduced: inactive

What do the screens show for `Cc1cc(SCC(=O)N/N=C/c2ccc(O)c(O)c2O)c(C)cc1Br`?
KCNK3 block: inactive; KCNQ1 block: inactive; hERG protect: -50.4; KCNQ1 act: inactive; KCNK9 block: inactive; Cl transport mod: -0.769; KCNK9 block conf: inactive; Kir21 sel: inactive; KCNK9 uninduced: inactive

How did COc1ccccc1NS(=O)(=O)c1cc(NC(=O)C2CCC2)ccc1N1CCCCC1 do in these assays?
KCNK3 block: inactive; KCNQ1 block: inactive; hERG protect: -9.9; KCNQ1 act: inactive; KCNK9 block: -8.46*; Cl transport mod: 1.93; KCNK9 block conf: 34.0%*; Kir21 sel: inactive; KCNK9 uninduced: 26.0%*

Results for Cc1ccc(C)c(OCC(O)CN2CCC(CN3C(=O)c4cccc5cccc(c45)C3=O)CC2)c1 (stereo not drawn) ?
KCNK3 block: inactive; KCNQ1 block: inactive; hERG protect: -22.5; KCNQ1 act: inactive; KCNK9 block: inactive; Cl transport mod: 0.727; KCNK9 block conf: inactive; Kir21 sel: inactive; KCNK9 uninduced: inactive

What do the screens show for `O=c1c(C/C=C/c2ccccc2)c(O)ccn1Cc1ccc(Cl)cc1Cl`?
KCNK3 block: inactive; KCNQ1 block: 9*; hERG protect: -16.1; KCNQ1 act: inactive; KCNK9 block: inactive; Cl transport mod: -0.00809; KCNK9 block conf: inactive; Kir21 sel: inactive; KCNK9 uninduced: inactive

How did COc1ccccc1NC(=O)CN(c1ccc(C23CC4CC(CC(C4)C2)C3)cc1)S(C)(=O)=O do in these assays?
KCNK3 block: inactive; KCNQ1 block: inactive; hERG protect: -11.1; KCNQ1 act: inactive; KCNK9 block: inactive; KCNK9 block conf: inactive; Kir21 sel: inactive; KCNK9 uninduced: inactive

How did O=C(/C=C/c1ccccc1Cl)N(Cc1ccc(Cl)cc1)C1CCS(=O)(=O)C1 (stereo not drawn) do in these assays?
KCNK3 block: inactive; KCNQ1 block: inactive; hERG protect: -3.2; KCNQ1 act: inactive; KCNK9 block: -8.2*; Cl transport mod: -1.16; KCNK9 block conf: 55.0%*; Kir21 sel: inactive; KCNK9 uninduced: 35.5%*

How did CC1CC1C(=O)Nc1ccc(S(=O)(=O)N2CCCCC2)cc1 (stereo not drawn) do in these assays?
KCNK3 block: inactive

Results for COc1ccc(-c2noc(CSc3nnc(Cc4ccccc4)n3-c3ccc(Cl)cc3)n2)cc1 ?
KCNK3 block: inactive; KCNQ1 block: inactive; hERG protect: -14.2; KCNQ1 act: inactive; KCNK9 block: inactive; KCNK9 block conf: inactive; Kir21 sel: inactive; KCNK9 uninduced: inactive

How did COc1ccc(NC(=O)COc2cc(O)c3c(c2)OC(C)(C)CC3=O)cc1 do in these assays?
KCNK3 block: inactive; KCNQ1 block: inactive; hERG protect: -8.1; KCNQ1 act: inactive; KCNK9 block: inactive

What do the screens show for `CCOC(=O)c1sc(NC(=O)c2ccncc2)c(C#N)c1C`?
KCNK3 block: inactive; KCNQ1 block: inactive; hERG protect: -10.0; KCNQ1 act: inactive; KCNK9 block: inactive; Cl transport mod: -2.11

How did CCOc1ccc(C2=C(C=C(C#N)C#N)C(c3ccccc3)c3ccccc3O2)cc1 (stereo not drawn) do in these assays?
KCNK3 block: inactive; KCNQ1 block: inactive; hERG protect: -9.0; KCNQ1 act: inactive; KCNK9 block: -11.5*; Cl transport mod: 0.0601; KCNK9 block conf: 50.0%*; Kir21 sel: inactive; KCNK9 uninduced: 24.5%*

How did COc1ccc(/C=N/NC(=O)c2csc(-n3nc(C)cc3C(F)(F)F)n2)cc1 do in these assays?
KCNK3 block: inactive; KCNQ1 block: inactive; hERG protect: -12.0; KCNQ1 act: inactive; KCNK9 block: -10.1*; Cl transport mod: 0.283; KCNK9 block conf: inactive; Kir21 sel: inactive; KCNK9 uninduced: 26.5%*

What do the screens show for `COc1ccc(S(=O)(=O)N2CCN(Cc3cccc(Cl)c3)CC2)cc1`?
KCNK3 block: inactive; KCNQ1 block: inactive; hERG protect: -2.2; KCNQ1 act: inactive; KCNK9 block: inactive; Cl transport mod: -1.38

How did Nc1nonc1-c1nc2ccccc2n1CC(=O)Nc1ccccc1 do in these assays?
KCNK3 block: inactive; KCNQ1 block: inactive; hERG protect: -3.8; KCNQ1 act: inactive; KCNK9 block: inactive; Cl transport mod: 1.39

How did COc1ccc(NC2CCCN(C(=O)c3cccc(N(C)C)c3)C2)cc1 (stereo not drawn) do in these assays?
KCNK3 block: inactive; KCNQ1 block: inactive; hERG protect: -13.7; KCNQ1 act: inactive; KCNK9 block: inactive; KCNK9 block conf: inactive; Kir21 sel: inactive; KCNK9 uninduced: inactive

Results for Cc1cc(C(=O)C(C)OC(=O)C2=NNC(=O)CC2)c(C)n1-c1ccc(OC(F)F)cc1 (stereo not drawn) ?
KCNK3 block: inactive; KCNQ1 block: inactive; hERG protect: -8.6; KCNQ1 act: inactive; KCNK9 block: inactive; Cl transport mod: 0.0412

From PubChem
